Measured values as given in ChEMBL document CHEMBL1124248, “Preparation and antischistosomal and antitumor activity of hycanthone and some of its congeners. Evidence for the mode of action of hycanthone” (1988).

Assays:
Nucleic Acid [1] = experiment: Binding of 1x 10e-5 M [3H]HC to HeLa DNA; type: nucleic-acid assay; conditions: Homo sapiens
How it was run: (§1)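 HeLa cells exposed 1 h to [3H]-labelled drug, washed three times with saline, then held 30 min at 37 °C in drug-free medium. After a 2 h digestion at 37 °C, crude DNA was ethanol-precipitated, purified on a CsCl density gradient, dialyzed and reprecipitated. DNA was quantified by A260. An aliquot was treated with DNase, and DNase-sensitive radioactivity was expressed as drug molecules per base pair.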

Nucleic Acid [2] = experiment: Binding of 5x 10e-4 M [3H]HC to HeLa DNA; type: nucleic-acid assay; conditions: Homo sapiens; how it was run: as §1
Nucleic Acid [3] = experiment: In vitro binding of [3H]HC to calf thymus DNA after precipitation with alcohol and TCA was measured after 2 day; type: nucleic-acid assay; conditions: Bos taurus
How it was run: (§2)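 0.02 µCi of 3H-labelled drug was added to 50 µg calf thymus DNA in 20 µL of 0.1 M citrate-phosphate buffer, pH 7. Incubated 1.5 h at 37 °C in the dark, diluted to 0.1 mL saline and dialyzed against saline at 4 °C for up to 4 days. Duplicate 10 µL samples taken from inside the bags at intervals were counted directly, or after TCA precipitation.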

Nucleic Acid [4] = experiment: In vitro binding of [3H]-HC to calf thymus DNA after precipitation with alcohol and TCA was measured after 3 days; type: nucleic-acid assay; conditions: Bos taurus; how it was run: as §2
Nucleic Acid [5] = experiment: In vitro binding of [3H]HC to calf thymus DNA after precipitation with alcohol and TCA was measured after 4 day; type: nucleic-acid assay; conditions: Bos taurus; how it was run: as §2
Nucleic Acid [6] = experiment: In vitro binding of [3H]HC to calf thymus DNA was measured after 1 day; type: nucleic-acid assay; conditions: Bos taurus; how it was run: as §2
Nucleic Acid [7] = experiment: In vitro binding of [3H]HC to calf thymus DNA was measured after 2 days; type: nucleic-acid assay; conditions: Bos taurus; how it was run: as §2
Nucleic Acid [8] = experiment: In vitro binding of [3H]HC to calf thymus DNA was measured after 2 hours; type: nucleic-acid assay; conditions: Bos taurus; how it was run: as §2
Nucleic Acid [9] = experiment: Binding of 1x 10e-4 M [3H]HC to HeLa DNA; type: nucleic-acid assay; conditions: Homo sapiens; how it was run: as §1
Nucleic Acid [10] = experiment: In vitro binding of [3H]HC to calf thymus DNA was measured after 3 days; type: nucleic-acid assay; conditions: Bos taurus; how it was run: as §2
Nucleic Acid [11] = experiment: In vitro binding of [3H]HC to calf thymus DNA was measured after 4 day; type: nucleic-acid assay; conditions: Bos taurus; how it was run: as §2
Nucleic Acid [12] = experiment: In vitro binding of [3H]HC to calf thymus DNA; type: nucleic-acid assay; conditions: Bos taurus; how it was run: as §2
Nucleic Acid [13] = experiment: In vitro binding of [3H]HC to calf thymus DNA after precipitation with alcohol and TCA was measured; type: nucleic-acid assay; conditions: Bos taurus; how it was run: as §2
Nucleic Acid [14] = experiment: In vitro binding of [3H]HC to calf thymus DNA after precipitation with alcohol and TCA was measured after 1 day; type: nucleic-acid assay; conditions: Bos taurus; how it was run: as §2
Nucleic Acid [15] = experiment: In vitro binding of [3H]HC to calf thymus DNA after precipitation with alcohol and TCA was measured after 2 hours; type: nucleic-acid assay; conditions: Bos taurus; how it was run: as §2
HeLa [16] = experiment: Incorporation of 2*10e-5 M [3H]-uridine in HeLa cells in absence of HC measured as as TCA precipitable radioactivity compared with non treated controls; type: functional, cell-based; conditions: Homo sapiens
How it was run: (§3)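 HeLa cells (10^6 per duplicate tube) were exposed to drug for 1 h, washed three times with medium, then held 2 h in drug-free medium. [3H]uridine was added for 1 h. Cells were precipitated with 10% TCA, and precipitates were filter-collected and counted. Values are % TCA-precipitable radioactivity versus untreated controls.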

HeLa [17] = experiment: Incorporation of 2*10e-5 M [3H]uridine in HeLa cells in presence of HC measured as as TCA precipitable radioactivity compared with non treated controls; type: functional, cell-based; conditions: Homo sapiens
How it was run: (§4)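 HeLa cells (10^6 per duplicate tube) were incubated 1 h with drug. [3H]uridine was then added and incubation continued 1 h with drug present. Cells were washed with cold saline and precipitated with 10% TCA. Precipitates were collected on glass filters, TCA-washed and counted. Values are % TCA-precipitable radioactivity versus untreated controls.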

HeLa [18] = experiment: Incorporation of 10e-5 M [3H]uridine in HeLa cells in absence of HC measured as as TCA precipitable radioactivity compared with non treated controls; type: functional, cell-based; conditions: Homo sapiens; how it was run: as §3
HeLa [19] = experiment: Incorporation of 10e-5 M [3H]uridine in HeLa cells in presence of HC measured as as TCA precipitable radioactivity compared with non treated controls; type: functional, cell-based; conditions: Homo sapiens; how it was run: as §4
Mus musculus = experiment: In vivo antitumor activity against p-388 lymphocytic leukemia in mice at 60 mg/kg; type: functional
How it was run: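 Murine P388 lymphocytic leukemia model tested by the National Cancer Institute. Compound given once daily for 9 days; activity expressed as T/C.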

Schistosoma mansoni [20] = experiment: Incorporation of 0.7 M *10e6 [3H]uridine in hycanthone(HC) sensitive Schistosoma mansoni; type: functional
Schistosoma mansoni [21] = experiment: Incorporation of 1.4 M*10e6 [3H]uridine in hycanthone(HC) resistant Schistosoma mansoni; type: functional
How it was run: (§5)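 Adult HC-resistant S. mansoni were treated in vitro, and [3H]uridine incorporation by the worms was measured. Values are % of control. Concentrations are given in M × 10^6.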

Schistosoma mansoni [22] = experiment: Incorporation of 1.4 M*10e6 [3H]uridine in hycanthone(HC) sensitive Schistosoma mansoni; type: functional
Schistosoma mansoni [23] = experiment: Day 50% survival of worms in culture of HC resistant Schistosoma mansoni; type: functional
How it was run: (§6)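 Adult HC-resistant S. mansoni were exposed in vitro and kept in culture. The value is the day by which 50% of worms were dead. Cultures were ended at different times in different experiments. Concentrations are given in M × 10^6.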

Schistosoma mansoni [24] = experiment: Day 50% survival of worms in culture of HC sensitive Schistosoma mansoni; type: functional
[25] = Total radioactivity of [3H]HC was evaluated after 2 hours; type: functional
How it was run: (§7)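 3H-labelled drug (0.02 µCi) was mixed with 50 µg calf thymus DNA in 0.1 M citrate-phosphate buffer, pH 7, and incubated in the dark for 1.5 h at 37 °C. The mix was diluted in saline and dialysed against saline at 4 °C. Duplicate samples drawn from inside the bags at intervals up to 4 days were counted directly.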

[26] = Total radioactivity of [3H]HC was evaluated after 2 hr; type: functional; how it was run: as §7
[27] = (§8) Total radioactivity of [3H]HC was evaluated after 3 days; type: functional; how it was run: as §7
[28] = as §8; type: functional; how it was run: as §7; remark: listed apart in the source
HeLa [29] = experiment: Incorporation of [3H]uridine in HeLa cells after 2x10e-5 M HC measured as as TCA precipitable radioactivity compared with non treated controls; conditions: Homo sapiens
Schistosoma mansoni [30] = experiment: Day 50% survival of worms in culture of HC sensitive Schistosoma mansoni at 1.3 *10e6 M; type: functional
Schistosoma mansoni [31] = experiment: Incorporation of 1.3 *10e6 M [3H]uridine in hycanthone(HC) resistant Schistosoma mansoni; type: functional; how it was run: as §5
Schistosoma mansoni [32] = experiment: Incorporation of 1.3 *10e6 M [3H]uridine in hycanthone(HC) sensitive Schistosoma mansoni; type: functional
Schistosoma mansoni [33] = experiment: Incorporation of 2.6 *10e6 M [3H]uridine in hycanthone(HC) resistant Schistosoma mansoni; type: functional; how it was run: as §5
Schistosoma mansoni [34] = experiment: Incorporation of 2.6 *10e6 M [3H]uridine in hycanthone(HC) sensitive Schistosoma mansoni; type: functional
Schistosoma mansoni [35] = experiment: Incorporation of 5.2*10e6M [3H]uridine in hycanthone(HC) resistant Schistosoma mansoni; type: functional; how it was run: as §5
Schistosoma mansoni [36] = experiment: Incorporation of 5.2*10e6M [3H]-uridine in hycanthone(HC) sensitive Schistosoma mansoni; type: functional
Schistosoma mansoni [37] = experiment: Day 50% survival of worms in culture of HC resistant Schistosoma mansoni at 1.3 *10e6 M; type: functional; how it was run: as §6
Schistosoma mansoni [38] = experiment: Day 50% survival of worms in culture of HC resistant Schistosoma mansoni at 5.2*10e6M; type: functional; how it was run: as §6

Work on `CCN(CC)CCNc1ccc(CO)c2sc3ccccc3c(=O)c12` [HYCANTHONE] yielded a Drug mol/base pair (Nucleic Acid [1]) of under 4e-08, a Drug mol/base pair (Nucleic Acid [2]) of 7e-07 and a Radioactivity (Nucleic Acid [3]) of 275 c.p.m. The Radioactivity (Nucleic Acid [4]) was 265 c.p.m, the Radioactivity (Nucleic Acid [5]) was 200 c.p.m and the Radioactivity (Nucleic Acid [6]) was 3460 c.p.m. The Radioactivity (Nucleic Acid [7]) was 2300 c.p.m, the Radioactivity (Nucleic Acid [8]) was 50000 c.p.m and the Drug mol/base pair (Nucleic Acid [9]) was under 4e-08. For the same molecule, the Radioactivity (Nucleic Acid [10]) was 1600 c.p.m, the Radioactivity (Nucleic Acid [11]) was 1100 c.p.m and the Radioactivity (Nucleic Acid [12]) was 235000 c.p.m. For the same molecule, the Radioactivity (Nucleic Acid [13]) was 350 c.p.m, the Radioactivity (Nucleic Acid [14]) was 330 c.p.m and the Radioactivity (Nucleic Acid [15]) was 430 c.p.m. It also gave a Radioactivity (HeLa [16]) of 68%, a Radioactivity (HeLa [17]) of 37% and a Radioactivity (HeLa [18]) of 88%. The Radioactivity (HeLa [19]) was 32%, the T/C (Mus musculus) was 165 and the Control (Schistosoma mansoni [20]) was 20%. For the same molecule, the Control (Schistosoma mansoni [21]) was 98%, the Control (Schistosoma mansoni [22]) was 30% and the Effect (Schistosoma mansoni [23]) was over 12 days. For the same molecule, the Effect (Schistosoma mansoni [24]) was 7 days, the Radioactivity [25] was 20500 c.p.m and the Radioactivity [26] was 100 c.p.m. The Radioactivity [27] was 700 c.p.m, the Radioactivity [28] was 62 c.p.m and the Radioactivity (HeLa [29]) was 68%.
Molecule `CN(C)CCNc1ccc(CO)c2sc3ccc(O)cc3c(=O)c12` has an Effect (Schistosoma mansoni [30]) of 9 days, a Control (Schistosoma mansoni [31]) of 96% and a Control (Schistosoma mansoni [32]) of 43%. It also gave a Control (Schistosoma mansoni [33]) of 108%, a Control (Schistosoma mansoni [34]) of 20% and a Control (Schistosoma mansoni [35]) of 91%. The Control (Schistosoma mansoni [36]) was 23%, the Effect (Schistosoma mansoni [37]) was over 12 days and the Effect (Schistosoma mansoni [38]) was over 12 days.
